pIC50, pKi: −log10 of the molar value. ≈ marks a conversion by molar mass, not a printed value. Entries after “also recorded” stand apart in the source; their conditions may differ. Like-named read-outs stand apart in the source and are kept apart here.
Key:
[1] = Solubility of naringenin in various solvents; assay type: physicochemical; conditions: for Naringenin concentration (solubility): 25°C
[2] = Octanol/water partition coefficient; assay type: physicochemical
[3] = Stability in solution; assay type: physicochemical
Outline: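 Test compound was dissolved at 10 g per 100 g propylene glycol and stored at 25 ± 2°C and 60 ± 5% RH, with sampling at 1, 2, 3 and 4 months; recovery was the read-out. Separately, aqueous buffer solutions (50 mg/kg) at pH 3, 5 and 7 were incubated at 90°C as accelerated testing.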

[4] = test system: Wistar rats; experiment: In vivo micronucleus assay in peripheral blood; parameters: species or system rat
[5] = test system: Sprague Dawley rats; experiment: Extended one-generation reproductive toxicity; assay type: in vivo, rat
[6] = ref Kanaze et al. (2007), cited from earlier work
[7] = ref Gardana et al. (2007), cited from earlier work
[8] = 24 h urine, ref Aschoff et al. (2016), cited from earlier work
[9] = human volunteers; ref Documentation provided to EFSA No. 4; cited from earlier work
[10] = 10 h post dosing; ref Felgines et al. (2000); cited from earlier work
[11] = test system: Pig caecum; conditions: anaerobic incubation 0-24 h; ref Labib et al. (2004); cited from earlier work
[12] = test system: Bifidobacterium longum R0175; conditions: 25 μg/mL, cultures of B. longum; ref Pereira‐Caro et al. (2016); cited from earlier work
[13] = test system: Intestinal bacteria isolated from human faeces; conditions: 5 mg flavonoids in 50 mL broth, 2 days, anaerobic; ref Kim et al. (1998); cited from earlier work
[14] = test system: Clostridium orbiscindens; conditions: ref Schoefer et al. (2003); cited from earlier work
[15] = test system: ERβ and ERα; conditions: in vitro; ref Helle et al. (2015); cited from earlier work
[16] = test system: CYP2C9; conditions: ref Lu et al. (2011); cited from earlier work
[17] = test system: CYP2B6; conditions: concentrations up to 10 μM; ref Lu et al. (2011); cited from earlier work
[18] = test system: CYP2D6; conditions: concentrations up to 10 μM; ref Lu et al. (2011); cited from earlier work
[19] = biological target: simvastatin metabolism; conditions: rat and human hepatocytes and microsomes; ref Ubeaud et al. (1999); cited from earlier work
[20] = test system: felodipine metabolism in human liver microsomes; conditions: substrate felodipine; ref Fasinu et al. (2013), Ho et al. (2001); cited from earlier work
[21] = test system: quinine metabolism in human liver microsomes; conditions: substrate quinine; ref Fasinu et al. (2013), Ho et al. (2001); cited from earlier work
[22] = test system: felodipine metabolism by pig intestinal tissue slices; conditions: ref Fasinu et al. (2010); cited from earlier work
[23] = test system: Wistar rats; conditions: Gavage, M, 3/group; ref Ortiz‐Andrade et al. (2008); cited from earlier work
[24] = test system: Wistar rats; conditions: ref Selvam and Kaliyaperumal (2015), cited from earlier work
[25] = test system: Wistar rats; conditions: 50 mg/kg bw per day, 4 weeks; ref Motawi et al. (2014); cited from earlier work
[26] = F1 C1A females, high‐dose group

O=C1CC(c2ccc(O)cc2)Oc2cc(O)cc(O)c21 (stereo not shown) [naringenin, 4H‐1‐Benzopyran‐4‐one, 2,3‐dihydro‐5,7‐dihydroxy‐2‐(4‐hydroxyphenyl)‐]
solubility ([1]; 80% ethanol, 25 °C, organic solvent or mixture): ~60 mg/mL (≈ 220 mM)
Solubility in ethanol ([1]; 95% ethanol): Soluble
Naringenin concentration (solubility) ([1]; Ethanol): 10 % (w/w)
Naringenin concentration (solubility) ([1]; Ethanol, 80%): 5 % (w/w)
Naringenin concentration (solubility) ([1]; Propylene glycol): 2.5 % (w/w)
solubility ([1]; ethanol, 25 °C, organic solvent or mixture): ~125 mg/mL (≈ 459 mM)
solubility ([1]; in water): Almost insoluble
Solubility in other ([1]; other solvents): Soluble in ether and benzene
solubility ([1]; propylene glycol, 25 °C, organic solvent or mixture): ~25 mg/mL (≈ 91.8 mM)
solubility ([1]; water, 25 °C): 0.05 mg/mL (≈ 0.184 mM)
octanol/water partition coefficient [2]: 2.52
time stable when dissolved in propylene glycol ([3]; 25 ± 2°C, 60 ± 5% RH): at least 4 months
time for which stability was demonstrated ([3]; aqueous buffer solutions (50 mg/kg) pH 3, 5, 7 at 90°C): up to 8 h
% MNPCE frequency ([4]; 500 mg/kg bw per day): 0.06 ± 0.01%
% MNPCE frequency ([4]; 2000 mg/kg bw per day): 0.06 ± 0.02%
maximum tolerated dose (MTD) ([4]; gavage at 0, 24 and 45 h, male and female rats): 2000 mg/kg bw per day
% MNPCE frequency ([4]; mid‐dose (1000 mg/kg bw per day), male rats, blood 3 h after last administration): 0.08 ± 0.01%
Absolute organ weight ([5]; F1 C1A females): ↑ G3, G4 thymus; also recorded: ↑ G4 spleen and iliac lymph nodes
Thyroid hormone levels: T4 ([5]; F1 C1A females): T4: –
increase in mean platelet count [5, 26]: 25%
mean platelet count [5, 26]: 1138.20 × 10^3 cells/μL
Absolute organ weight ([5]; F1 C1A males): ↓ G2 and G3 testes and iliac lymph nodes; also recorded: ↓ G4 iliac lymph nodes
Lymphocyte typing (spleen): T helper cells (CD4+) ([5]; F1 C1A males): T helper cells (CD4+): ↑ G2, G3 and G4, no dose‐related trend
Thyroid hormone levels: T4 ([5]; F1 C1A males): T4: –
Thyroid hormone levels: TSH ([5]; F1 C1A males): TSH: –
Absolute organ weight ([5]; F1 C1B females): ↑ G4 thymus; also recorded: ↑ G3 uterus with cervix
Absolute organ weight ([5]; F1 C1B males): ↑ G3 thymus
Absolute organ weight ([5]; F1 pups (surplus) females, PND 21): PND 21: ↓ G2 spleen; ↑ G3 spleen; ↓ G2 brain
Absolute organ weight ([5]; F1 pups (surplus) males, PND 21): PND 21: ↑ G3 spleen
reduction of anogenital distance (AGD) ([5]; F1 pups, PND4, highest dose females): 4%
decreased normal sperm ([5]; F1‐C1A cohort): ~ 1%
increased sperm with abnormalities ([5]; F1‐C1A cohort): 50%
increase of thymus gland weight ([5]; F1‐C1A females, highest dose group): 24%
reduction of daily sperm production ([5]; F1‐C1A males, high dose): 2%
reduction of daily sperm production ([5]; F1‐C1A males, low dose): 7%
decrease of absolute iliac lymph node weight ([5]; F1‐C1A males, mid dose): 30%
mean pre-coital interval ([5]; F1‐CB cohort, G3): 7.6 days
change in mean pup weight ([5]; F2, PND 1, males, group G4‐C1B): −4%
change in mean pup weight ([5]; F2, PND 4, females, group G4‐C1B): −8%
change in mean pup weight ([5]; F2, PND 14, females, group G3‐C1B): −5%
change in mean pup weight ([5]; F2, PND 14, females, group G4‐C1B): −5%
oestrous cycle length, increase following exposure ([5]; P females, significant in lowest and highest exposed groups): up to 6%
mean pre-coital interval ([5]; P generation, G4): 8 days
decrease in mean urinary pH value ([5]; P males, high‐dose group): 12%
increase in mean urinary specific gravity ([5]; P males, high‐dose group): 1%
margin of exposure (MoE) ([5]; adults, chronic APET as flavouring substance, NOAEL 1320 mg/kg bw per day): 1590
margin of exposure (MoE) ([5]; adults, chronic combined exposure incl. other food sources): 1390
fertility indices (pregnancy, parturition and gestation) ([5]; all tested dose groups, P and F1‐C1B generations): 100%
margin of exposure (MoE) ([5]; children, acute combined exposure): 48
margin of exposure (MoE) ([5]; children, chronic APET as flavouring substance, NOAEL 1320 mg/kg bw per day): 630
margin of exposure (MoE) ([5]; children, chronic combined exposure incl. other food sources): 550
post-implantation loss ([5]; high‐dose P females): 12.6%
NOAEL (dietary concentration) ([5]; mid‐dose): 20,000 mg/kg feed
NOAEL ([5]; mid‐dose, P males, pre‐cohabitation period): 1320 mg/kg bw per day
Cmax ([6]; single oral 135 mg (496 μmol) capsule): 7.5 µM
cumulative urinary excretion, percentage of administered dose ([6]; single oral 135 mg capsule, 24 h after dosing): 5.81 ± 0.81%
T max (time of peak plasma level) ([6]; single oral 135 mg capsule): 4 h
peak plasma concentration (total naringenin) ([6]; single oral 135 mg capsule): 7.4 µM
time of first appearance in plasma after dosing ([6]; single oral 135 mg capsule): 20 min
Half-life of elimination (plasma) ([6]; single oral 135 mg capsule, listed as NAR‐A): T ½ ~ 2.3 h
C max (plasma naringenin) ([7]; BOJ 150 mL, 6 mg (22 μmol)): 16.4 ng/mL
C max (plasma naringenin) ([7]; BOJ 300 mL, 12 mg (44 μmol)): 34 ng/mL
proportion of naringenin excreted in the urine ([8]; after orange fruit (400 g)): 12.9%
proportion of naringenin excreted in the urine ([8]; after pasteurised orange juice (719 g)): 20.3%
glucuronic acid and sulfate conjugates as share of the dose [9]: ~ 20 % of the dose
naringenin in caecal contents [10]: 15 μmol/caecum
Results: microbial transformation products [11]: Naringenin was transformed to 3‐(4‐hydroxyphenyl)‐propionic acid and 3‐phenylpropionic acid
Recovery [12]: 88%
Results: bacterial metabolism [13]: transformed to phenolic acids
Results: conversion by C. orbiscindens [14]: converted 0.5 mM naringenin to 3‐(4‐hydroxyphenyl) propionic acid
affinity for oestrogen receptors [15]: stronger affinity with ERβ than ERα
pIC50 [16]: > 5.30
inhibition [17]: No appreciable inhibition
inhibition [18]: No appreciable inhibition
pKi [19]: 4.52 to 5.30
pIC50 [20]: 3.91
pIC50 [21]: 3.73 to 3.86
pIC50 [22]: 3.74
LD50 [23]: > 5000 mg/kg bw
LD50 ([24]; Gavage, M, 10/group, arithmetic method): 340 mg/kg bw
LD50 ([24]; rats, considered not reliable by the Panel): about 330 mg/kg bw
histopathological examination of the liver [25]: slight inflammatory cell infiltration in the portal areas

— publication PMC11094580 (EFSA Journal, 2024)
